Measured values: ChEMBL document CHEMBL1125805, “Cholecystokinin antagonists: (R)-tryptophan-based hybrid antagonists of high affinity and selectivity for CCK-A receptors” (J Med Chem, 1991)

Columns and labels:
[1] = target: T1, Cholecystokinin receptor type A (Cavia porcellus, UniProt Q63931); test: Inhibition of [125I]Bolton-Hunter CCK-8 binding to cholecystokinin type A receptor in guinea pig pancreatic membranes.; assay type: cell membranes
T1 sequence (Q63931 whole entry): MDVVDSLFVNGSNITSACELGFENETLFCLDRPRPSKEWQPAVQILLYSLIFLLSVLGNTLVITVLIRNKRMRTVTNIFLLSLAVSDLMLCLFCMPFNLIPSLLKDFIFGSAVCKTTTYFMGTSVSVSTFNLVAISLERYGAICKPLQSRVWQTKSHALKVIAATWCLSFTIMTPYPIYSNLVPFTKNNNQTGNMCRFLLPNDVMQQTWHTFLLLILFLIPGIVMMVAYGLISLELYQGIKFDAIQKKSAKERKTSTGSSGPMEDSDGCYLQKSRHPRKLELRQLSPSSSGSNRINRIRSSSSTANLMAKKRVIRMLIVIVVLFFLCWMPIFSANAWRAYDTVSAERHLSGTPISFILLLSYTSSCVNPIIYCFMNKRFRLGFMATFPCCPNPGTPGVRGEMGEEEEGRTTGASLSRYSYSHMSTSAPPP

Cavia porcellus [2] = species on record: Cavia porcellus; test: Inhibition of CCK-8-stimulated amylase release; assay type: functional
Cavia porcellus [3] = species on record: Cavia porcellus; test: The compound was tested for the inhibition of CCK-8-stimulated amylase release; assay type: functional
How it was run: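 Amylase release was stimulated with CCK-8 at 3 × 10⁻¹⁰ M as the reference concentration, following a published procedure. Inhibition by test compounds gave IC50 values.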

SMILES	IC50 [1]	IC50 (Cavia porcellus [2])	IC50 (Cavia porcellus [3])
CCOC(=O)CN(Cc1ccccc1)C(=O)[C@@H](Cc1c[nH]c2ccccc12)NC(=O)c1cnc2ccccc2c1	400 nM		
CCCCCN(CCCCC)C(=O)[C@@H](Cc1c[nH]c2ccccc12)NC(=O)c1ccc[nH]1		> 100000 nM	
CCCCCN(CCCCC)C(=O)[C@H](Cc1c[nH]c2ccc(F)cc12)NC(=O)c1cnc2ccccc2c1	48 nM	> 100000 nM	
CCCCCN(CCCCC)C(=O)[C@H](Cc1c[nH]c2ccccc12)NC(=O)Nc1cccc(C)c1	1500 nM	< 100000 nM	
CCCCCN(CCCCC)C(=O)[C@H](Cc1c[nH]c2ccccc12)NC(=O)Nc1ccc(Cl)cc1	> 10000 nM		
C[C@@H](NC(=O)[C@@H](Cc1c[nH]c2ccccc12)NC(=O)c1cnc2ccccc2c1)c1ccccc1	810 nM		> 10000 nM
CCCCCN(CCCCC)C(=O)C(Cc1c[nH]c2ccc(OCc3ccccc3)cc12)NC(=O)c1cnc2ccccc2c1 (configuration not stated)		< 100000 nM	
CCCCCN(CCCCC)C(=O)[C@@H](Cc1c[nH]c2ccccc12)NC(=O)c1cc(O)c2cccc(O)c2n1		46 nM	
CCCCCN(CCCCC)C(=O)[C@@H](Cc1c[nH]c2ccccc12)NC(=O)c1cc2ccccc2[nH]1		670 nM	
CCCCCN(CCCCC)C(=O)[C@H](Cc1c[nH]c2ccccc12)NC(=O)Nc1ccc(C)cc1	> 10000 nM		
CCCCCN(CCCCC)C(=O)[C@@H](Cc1c[nH]c2ccccc12)NC(=O)c1nccc2ccccc12		> 100000 nM	
CCCCCN(CCCCC)C(=O)[C@H](Cc1c[nH]c2ccccc12)NC(=O)c1ccc(Cl)cc1	475 nM	< 30000 nM	
CCCCCN(CCCCC)C(=O)[C@@H](Cc1c[nH]c2ccccc12)NC(=O)c1ccc2cc(O)ccc2c1		100000 nM	
CCCCCN(CCCCC)C(=O)[C@@H](Cc1c[nH]c2ccccc12)NC(=O)Nc1cccc(C)c1	1100 nM	> 30000 nM	
CCCCCN(CCCCC)C(=O)[C@@H](Cc1c[nH]c2ccccc12)NC(=O)c1cc(O)c2ccccc2n1	51 nM	110 nM	
CCCCCN(CCCCC)C(=O)[C@@H](Cc1c[nH]c2ccccc12)NC(=O)Nc1ccc(Cl)cc1	4200 nM		
CCCCCN(CCCCC)C(=O)[C@@H](Cc1c(Sc2ccccc2[N+](=O)[O-])[nH]c2ccccc12)NC(=O)c1cnc2ccccc2c1		< 100000 nM	
CCCCCN(CCCCC)C(=O)[C@@H](Cc1c[nH]c2ccccc12)NC(=O)c1ccc(Cl)cc1	370 nM	< 10000 nM	
CCCCCN(CCCCC)C(=O)[C@@H](Cc1c[nH]c2ccccc12)NC(=O)c1ccc2cccc(O)c2n1	390 nM	< 100000 nM	
CCCCCN(CCCCC)C(=O)[C@@H](CCC(=O)O)NC(=O)c1cc(O)c2cccc(O)c2n1	7 nM	106 nM	

SMILES	IC50 [1]	IC50 (Cavia porcellus [2])	IC50 (Cavia porcellus [3])
C[C@H](NC(=O)[C@@H](Cc1c[nH]c2ccccc12)NC(=O)c1cnc2ccccc2c1)c1ccccc1	180 nM		
CCCCCN(CCCCC)C(=O)[C@@H](Cc1c[nH]c2ccccc12)NC(=O)c1cccc2ccccc12	500 nM	< 30000 nM	
CCCCCN(CCCCC)C(=O)[C@@H](Cc1c[nH]c2ccc(O)cc12)NC(=O)c1cnc2ccccc2c1	11 nM	27 nM	
CCCCCN(CCCCC)C(=O)[C@@H](Cc1c[nH]c2ccccc12)NC(=O)c1ccc2ccccc2n1	120 nM	1300 nM	
CCCCCN(CCCCC)C(=O)[C@@H](Cc1c[nH]c2ccccc12)NC(=O)c1cnc2ccccc2c1		43 nM	
CCCCCN(CCCCC)C(=O)[C@@H](Cc1c[nH]c2ccccc12)NC(=O)c1cccnc1	14600 nM	> 100000 nM	
CCCCCN(CCCCC)C(=O)[C@H](Cc1c[nH]c2ccccc12)NC(=O)c1cc2ccccc2[nH]1	520 nM	< 30000 nM	
CCCCCN(CCCCC)C(=O)[C@@H](Cc1c[nH]c2ccccc12)NC(=O)c1c[nH]c2ccccc12	430 nM	< 10000 nM	
CCCCCN(CCCCC)C(=O)[C@@H](Cc1c[nH]c2ccccc12)NC(=O)/C=C/c1cccnc1	> 1000 nM	< 100000 nM	
CCCCCN(CCCCC)C(=O)[C@@H](CC1C(=O)Nc2ccccc21)NC(=O)c1cnc2ccccc2c1 (some centres not stated)	46 nM	62 nM	
CN(Cc1ccccc1)C(=O)[C@@H](Cc1c[nH]c2ccccc12)NC(=O)c1cnc2ccccc2c1	600 nM		
CCCCCN(CCCCC)C(=O)[C@@H](Cc1c[nH]c2ccccc12)NC(=O)c1ccc2ccccc2c1	29 nM	360 nM	
CCCCCN(CCCCC)C(=O)[C@@H](Cc1c[nH]c2ccccc12)NC(=O)c1cc2ccccc2cn1	880 nM	< 100000 nM	
CCCCCN(CCCCC)C(=O)[C@H](Cc1c[nH]c2ccccc12)NC(=O)c1ccc(Cl)c(Cl)c1	670 nM	> 30000 nM	
CCCCCN(CCCCC)C(=O)[C@@H](Cc1c[nH]c2ccccc12)NC(=O)c1ccc2ncccc2c1	239 nM	< 10000 nM	
CCCCCN(CCCCC)C(=O)[C@@H](Cc1c[nH]c2ccccc12)NC(=O)c1cc2cc(F)ccc2[nH]1	155 nM	< 100000 nM	
CCCCCN(CCCCC)C(=O)[C@H](Cc1c[nH]c2ccccc12)NC(=O)c1cnc2ccccc2c1		< 100000 nM	
CCCCCN(CCCCC)C(=O)[C@@H](Cc1c[nH]c2ccccc12)NC(=O)c1ccc(Cl)c(Cl)c1	190 nM	2500 nM	
O=C(N[C@@H](Cc1c[nH]c2ccccc12)C(=O)O)c1ccc(Cl)cc1 [BENZOTRIPT]	> 100000 nM		
